Screening data deposited in PubChem by several laboratories.
Hits are enriched below; roughly 1.3% of the tested compounds scored in any of these assays.
PTPN22 inh 2 = LYP (human) phosphatase inhibition | hit rate 0.21% among 96,000 | recombinant LYP catalytic domain, DiFMUP fluorescence | inhibition, % at 2 µM | AID 640;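 active = inhibition at 2 µM at or above a set limit, the screen mean plus 3 SD, cut at about 24% in these data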;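 note: 0% = DMSO with enzyme and 100% = enzyme fully blocked by orthovanadate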
EphB4 antag = antagonists of human EphB4-ephrin-B2 interaction; EphB4 LBD / TNYL-RAW-Alexa532 peptide, fluorescence polarization; inhibition, % at 7 µM; hit rate 0.15% among 97,000;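 active = inhibition above the screen-wide mean inhibition plus 3 SD, cut at about 15% in these data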;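 note: 0% = DMSO wells and 100% = excess unlabeled TNYL-RAW peptide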
PTPN22 act = LYP (human) phosphatase activation. AID 697. activation, % at 2 µM. Q9Y2R2. recombinant LYP, DiFMUP fluorescence; 0 = plate median, 100 = signal doubled. hit rate 0.11% among 96,000;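 active = activation at 2 µM above a set limit, the mean plus 5 SD, cut at about 37% in these data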
HIV Rev-RRE inh = inhibitors of HIV-1 Rev-RRE RNA interaction; inhibition, % at 8 µM; AID 704; hit rate 0.79% among 97,000; Rev peptide-RRE RNA binding, FRET;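 active = inhibition above the screen-wide mean plus 3 SD, cut at about 35% in these data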;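 note: 0% = median DMSO wells and 100% = median Neomycin B control wells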
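System: Cy5-labelled duplex RRE RNA binding fluorescein-labelled HIV Rev peptide; Signal: fluorescein-to-Cy5 FRET, 480 nm excitation; Also added: labelled Rev peptide; Compound: one concentration, 8 µM nominal; Buffer or medium: HEPES pH 7.5 salt buffer with EDTA; Read-out: % inhibition of FRET ratio versus controls; Schedule: 5 min preincubation and 15 min binding, 25 °C.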
* marks the source's active call; other numbers are inactive results; [ ] = another dose, or the depositor's remark.

SMILES	PTPN22 inh 2	EphB4 antag	PTPN22 act	HIV Rev-RRE inh
Cc1ccc(/C=C2\CCC3=C2OC(N)=C(C#N)C3c2ccc(C)cc2)cc1 (centres undefined)	5.8	-2.5	-3.8	138.4*[fluorescence artefact?]
CCC(CC)NC(=O)Cc1ccccc1[N+](=O)[O-]	8.5	9.7	-2.6	1.9
COC(=O)C1C2CCC(C2)C1C(=O)OCC(=O)c1ccc(C)cc1 (centres undefined)	-0.7	-0.3	0.6	0.8
O=C(Nc1ccc2snnc2c1)Nc1cccc2ccccc12	6.1	-4.7	-4.2	9.5
Cc1ccc(C=Nc2ccc(N(C)C)cc2)o1	-0.3	-2.3	-1.2	-15.2
O=c1[nH]c2cc3c(cc2cc1C(c1nnnn1Cc1ccccc1)N1CCN2CCCC2C1)OCCO3 (centres undefined)	-0.8	-5.1	-0.6	16.2
COc1c(N2CCN(C(=S)NCc3ccccc3)C(C)C2)c(F)cc2c(=O)c(C(=O)O)cn(C3CC3)c12 (centres undefined)	35.1*	-3.8	-34.0	-8.2
CCOC(=O)Cc1csc(NC(=S)NC(=O)c2ccc(Cl)cc2)n1	25.5*	3.4	-23.3	4.3
CCOC(=O)c1cn(-c2nc(-c3ccc(Cl)c(Cl)c3)cs2)c2c(F)c(N3CCOCC3)c(F)cc2c1=O	28.2*	-9.2	-24.7	4.3
CC(c1ccccc1)C1CC(=O)N(C2CCCCC2)C1=O (centres undefined)	-4.9	16.8*	3.9	11.0
CC(=O)c1cccc(NC(=O)C2CCN(S(=O)(=O)c3ccccc3)CC2)c1	-11.8	-1.1	8.8	-0.9
COc1ccc(-c2c[n+]3c4n2CCCCC4=C(c2ccc(Br)cc2)C3)cc1	1.0	0.1	-1.7	15.8
NC(=O)C1CCN(C(c2ccccc2Cl)c2nnnn2CC2CCCO2)CC1 (centres undefined)	29.0*	-4.6	-29.4	0.0
Cc1ccc(-n2nc3c(c2NC(=O)c2c(-c4ccccc4Cl)noc2C)CS(=O)(=O)C3)c(C)c1	-0.7	-1.3	-1.1	11.3
O=c1[nH]c2cc3c(cc2cc1C(c1nnnn1Cc1ccccc1)N1CCCCCC1)OCCO3 (centres undefined)	-6.2	-1.7	7.8	41.2*
O=C(Nc1ccc(N2CCCCC2)c(Cl)c1)c1ccc2c(c1)OCCO2	35.7*	2.3	-34.3	17.0
OCCCc1nc2n(n1)C(c1cccs1)C=C(c1ccccc1)N2 (centres undefined)	-1.5	4.9	0.8	136.7*[fluorescence artefact?]
CC(C)N1CC=C2C(C#N)=C(N)C(C#N)(C#N)C(c3ccccc3)C2C1 (centres undefined)	-0.3	-1.5	4.6	91.2*[fluorescence artefact?]
CC(C)N1CC=C2C(C#N)=C(N)C(C#N)(C#N)[C@H](c3ccoc3)[C@H]2C1	2.9	0.1	1.8	107.1*[fluorescence artefact?]
COc1ccc(C2C=C(c3ccccc3)Nc3ncnn32)cc1 (centres undefined)	-2.0	5.2	5.9	44.9*
Cc1ccc([C@@H]2C3COCC=C3C(C#N)=C(N)C2(C#N)C#N)o1 (some centres undefined)	-5.5	-0.5	5.3	41.6*
CCN(CC)S(=O)(=O)c1cccc(C(=O)N[C@H](C(=O)OCC(=O)NC(=O)NC)C(C)C)c1	17.5	-3.0	-15.1	5.4
COc1ccc(C2C(C#N)=C(N)Oc3cc(C)[nH]c(=O)c32)c(OC)c1OC (centres undefined)	-1.3	2.9	-1.4	-67.5
Clc1cccc(/C=N/Nc2ncnc3ccccc23)c1	-11.8	84.6*[fluorescence artefact?]	10.7	8.1
CC(=O)NC1CC2CCCC(C1)N2C(=O)Nc1ccccc1 (centres undefined)	59.5*	0.8	-58.8	3.3
SMILES	PTPN22 inh 2	EphB4 antag	PTPN22 act	HIV Rev-RRE inh
O=C(Nc1ccncc1)c1ccc2c(c1)C(=O)N(C1CCCCC1)C2=O	1.2	-6.0	-0.7	-1.2
CCn1cc(C(=O)NCc2ccccc2)c(=O)c2cc(F)c(N3CCN(C(=O)c4ccco4)CC3)cc21	-8.3	-6.5	11.2	0.0
CCCCN(CCCNC(=O)C1CCN(S(=O)(=O)CC)CC1)c1ccccc1	5.5	-3.1	-1.8	-3.0
CCC1C2CN(C(C)=O)CC=C2C(C#N)=C(N)C1(C#N)C#N (centres undefined)	0.9	-1.2	-3.3	8.9
COc1ccc(C(=O)n2nnc3ccccc32)cc1Br	-0.7	-1.2	2.4	6.2
COc1ccccc1C1NC(=O)NC(C)=C1C(C)=O (centres undefined)	0.0	-5.3	-1.1	3.5
C=CCNc1ncnc2c1ncn2C1OC(CO)C(O)C1O (centres undefined)	-16.1	-1.3	13.4	8.8
Cc1cc(/C=C2\SC(=S)NC2=O)c(C)n1C1CC1	1.6	-0.3	-2.6	65.1*
O=C(NC(Cc1ccccc1)c1nc2ccccc2[nH]1)C1CC(=O)N(c2ccc3c(c2)OCCO3)C1 (centres undefined)	5.9	15.4*	-2.7	0.2
c1ccc2c(c1)CCCN2Cc1nnnn1CC1CCCO1 (centres undefined)	-11.5	-1.6	7.1	54.7*
N#CC1=C(N)C(C#N)(C#N)[C@H](c2ccncc2)[C@H]2CC3(CC=C12)OCCO3	-10.1	-8.4	8.6	17.5
CCNc1ccc(Br)cc(C(=O)/C=C/c2ccc(Cl)cc2Cl)c1=O	0.8	-1.5	-2.5	78.6*[fluorescence artefact?]
O=c1[nH]nc(Sc2ncnc3sccc23)n1CCc1ccccc1	-1.2	-5.0	-1.3	1.1
OCCCc1nc2n(n1)C(c1ccccc1)C=C(c1ccc(F)cc1)N2 (centres undefined)	1.0	-0.5	-0.9	34.0
C=CCn1c(=O)/c(=C/c2ccc(C)o2)s/c1=C(/C#N)C(=O)c1ccccc1	0.3	2.4	-3.2	117.6*[fluorescence artefact?]
COC(=O)c1ccc(NC(=O)C2CCCCC2C(=O)O)cc1 (centres undefined)	10.3	-0.1	-5.4	6.9
COc1ccc2cc(CN(Cc3ccco3)Cc3nnnn3C3CCCCC3)c(=O)[nH]c2c1	5.3	1.1	-7.3	6.4
COc1cc(/C=C(\C#N)c2nc3c(s2)CCCC3)ccc1O	-8.0	0.0	10.0	72.1*
Cc1cc2c(cc1C)N(C(=O)CSC1=NCCS1)C(C)(C)c1ssc(=S)c1-2	27.3*	-7.8	-23.4	-2.4
Cc1c(C(=O)OCCN2CCCCC2)oc2ccccc12	4.2	-0.2	-6.7	-2.6
CCCCCCc1cc2cc(-c3nnc(-c4cc(OC)c(OC)c(OC)c4)o3)c(=O)oc2cc1O	42.8*	-2.3	-43.0	134.9*[fluorescence artefact?]
CCOc1ccc2nc(NC(=O)CCC(=O)c3cccs3)sc2c1	-6.0	-2.2	6.6	7.8
Cc1ccc(C(C(=O)NC2CCCCC2)N2CCN(C(=O)c3ccco3)CC2)cc1 (centres undefined)	-1.0	3.0	2.8	-0.7
N#C[C@@H]1[C@@H]2C(=O)N(c3ccc4c(c3)OCCO4)C(=O)[C@@H]2C2c3ccccc3C=CN21 (some centres undefined)	-7.3	2.2	10.7	41.8*
CCn1c2ccccc2c2cc(NC(=O)c3ccc(Br)o3)ccc21	1.4	3.2	-3.8	75.8*
SMILES	PTPN22 inh 2	EphB4 antag	PTPN22 act	HIV Rev-RRE inh
CC(C)N(C(=O)CN1C(=O)NC2(CCCCCC2)C1=O)C(C)C	-3.0	-4.0	-0.5	4.3
CC(C)c1ccc(Nc2cnn(C34CC5CC(CC(CC(=O)O)(C5)C3)C4)c(=O)c2Cl)cc1	-3.2	5.7	-0.7	2.4
CCN(CC)c1ccc2c(c1)oc(=O)c1c(Cl)cc(=O)oc12	-4.2	2.0	4.2	129.1*[fluorescence artefact?]
COc1ccc(-c2nnc(-c3cc4ccccc4oc3=O)o2)cc1	-3.8	3.0	2.9	6.9
COc1ccc(OCC(=O)OCCN2C(=O)c3ccccc3C2=O)cc1	2.8	2.6	-4.3	-7.1
Cc1cc(-c2csc(N)n2)c(C)n1CCC(C)C	28.2*	5.7	-28.6	16.7
